Measurements: ChEMBL document CHEMBL3856250, “Discovery of 6-Fluoro-5-(R)-(3-(S)-(8-fluoro-1-methyl-2,4-dioxo-1,2-dihydroquinazolin-3(4H)-yl)-2-methylphenyl)-2-(S)-(2-hydroxypropan-2-yl)-2,3,4,9-tetrahydro-1H-carbazole-8-carboxamide (BMS-986142): A Reversible Inhibitor of Bruton's Tyrosine Kinase (BTK) Conformationally Constrained by Two …” (J Med Chem, 2016)
Active and inactive are the calls of the source. No cut-off for these calls is given here.

Tests used:
[1] = biological target: T1, Tyrosine-protein kinase BTK (Homo sapiens, UniProt Q06187); assay: Inhibition of BTK in human Ramos-B cells assessed as suppression of BCR/anti-IgM-stimulated Ca2+ flux after 1 hr incubation in dark by FLIPR1 assay
[2] = biological target: T1, Tyrosine-protein kinase BTK
Homo sapiens [3] = species on record: Homo sapiens; assay: Selectivity ratio of IC50 for JAK2 (unknown origin) to IC50 for full length recombinant human His-tagged BTK expressed in baculovirus
[4] = biological target: T1, Tyrosine-protein kinase BTK; assay: Inhibition of BTK in human whole blood assessed as suppression of BCR/anti-IgM/IgG-stimulated CD69 surface expression after 18 hrs with agitation by FITC-staining based FACS analysis; type: tissue-based
[5] = Cmax in mouse at 10 mg/kg, iv or po; type: ADME, organism-based; settings: in vivo
[6] = AUC in mouse at 10 mg/kg; type: ADME, organism-based; settings: in vivo
[7] = Drug metabolism in mouse assessed as metabolite 13c formation at 10 mg/kg, iv or po; type: ADME, organism-based; settings: in vivo
Mus musculus [8] = assay: Anti-autoimmune activity in lupus prone NZB/WF1 mouse model assessed as reduction in immune complex deposits at 10 mg/kg, po administered qd for 16 weeks; type: functional, organism-based
Mus musculus [9] = assay: Anti-autoimmune activity in lupus prone NZB/WF1 mouse model assessed as protection against glomerular nephritis at 10 mg/kg, po administered qd for 16 weeks; type: functional, organism-based
Mus musculus [10] = assay: Anti-autoimmune activity in lupus prone NZB/WF1 mouse model assessed as protection against inflammatory infiltration at 10 mg/kg, po administered qd for 16 weeks; type: functional, organism-based
Mus musculus [11] = assay: Anti-autoimmune activity in lupus prone NZB/WF1 mouse model assessed as protection against tubulo-interstitial nephritis at 10 mg/kg, po administered qd for 16 weeks; type: functional, organism-based
[12] = Clearance in mouse at 10 mg/kg, iv or po; type: ADME, organism-based; settings: in vivo
[13] = Stability in plasma (unknown origin) at 37 degC after 5 days; type: ADME, cell-free; settings: 120 h
[14] = Stability of the compound in methanol at 37 degC after 5 days; type: physicochemical; settings: 120 h
[15] = Drug metabolism in rat plasma assessed as compound-6 formation after 4 hrs by HPLC analysis; type: ADME, cell-free
How it was run: (§1)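 Atropisomer distribution was followed in plasma from multiple species incubated at 37 °C over 4 h.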

[16] = Stability of the compound in methanol at 37 degC assessed as kinetic half life; type: physicochemical
[17] = Drug level in human plasma treated with 4-(3-(S)-(8-Fluoro-1-methyl-2,4-dioxo-1,2-dihydroquinazolin-3(4H)-yl)-2-methylphenyl)7-(2-hydroxypropan-2-yl)-9H-carbazole-1-carboxamide after 4 hrs by HPLC analysis; type: ADME
How it was run: as §1

[18] = Drug level in cynomolgus monkey plasma treated with 4-(3-(S)-(8-Fluoro-1-methyl-2,4-dioxo-1,2-dihydroquinazolin-3(4H)-yl)-2-methylphenyl)7-(2-hydroxypropan-2-yl)-9H-carbazole-1-carboxamide after 4 hrs by HPLC analysis; type: ADME, Macaca fascicularis
How it was run: as §1

[19] = Drug metabolism in dog plasma assessed as compound-6 formation after 4 hrs by HPLC analysis; type: ADME, cell-free, Canis lupus familiaris
How it was run: as §1

[20] = Cmax in mouse at 5 mg/kg; type: ADME, organism-based; set-up: dose 5 mg/kg; settings: in vivo
[21] = Protein binding in human serum; type: ADME; settings: read-out: PPB (converted)
[22] = Drug metabolism in mouse plasma assessed as compound-6 formation after 4 hrs by HPLC analysis; type: ADME, cell-free
How it was run: as §1

[23] = Drug level in rat plasma treated with 4-(3-(S)-(8-Fluoro-1-methyl-2,4-dioxo-1,2-dihydroquinazolin-3(4H)-yl)-2-methylphenyl)7-(2-hydroxypropan-2-yl)-9H-carbazole-1-carboxamide after 1 hr by HPLC analysis; type: ADME
How it was run: as §1

[24] = AUC in mouse at 5 mg/kg; type: ADME, organism-based; settings: in vivo
[25] = Stability of the compound in methanol at 37 degC after 3 days; type: physicochemical; settings: 72 h
Mus musculus [26] = assay: Anti-autoimmune activity in lupus prone NZB/WF1 mouse model assessed as protection against glomerular nephritis at 30 mg/kg, po administered qd for 16 weeks; type: functional, organism-based
How it was run: (§2)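 Female NZB/WF1 mice, 24 weeks old, were randomized (n = 12 per group) after baseline body weight, proteinuria and serum dsDNA titers were measured. They were dosed by oral gavage once daily for 16 weeks in 80:20 PEG400/water vehicle, with prednisolone 10 mg/kg as the comparator arm. Health was monitored routinely, and weight, proteinuria and anti-dsDNA titers were measured every 3 weeks.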

Mus musculus [27] = assay: Anti-autoimmune activity in lupus prone NZB/WF1 mouse model assessed as protection from disease-related death at 30 mg/kg, po administered qd for 16 weeks; type: functional, organism-based
How it was run: as §2

Mus musculus [28] = assay: Anti-autoimmune activity in lupus prone NZB/WF1 mouse model assessed as inhibition of increase in severe proteinuria at 30 mg/kg, po administered qd for 16 weeks; type: functional, organism-based
How it was run: as §2

Homo sapiens [29] = species on record: Homo sapiens; assay: Inhibition of Na+ channel (unknown origin) at 10 uM at 1 Hz by patch clamp assay
Homo sapiens [30] = species on record: Homo sapiens; assay: Inhibition of Na+ channel (unknown origin) at 10 uM at 4 Hz by patch clamp assay
Mus musculus [31] = assay: Antiathritis activity in anticollagen antibody-induced arthritis BALB/c mouse model assessed as reduction in LPS-induced bone resorption in right hind paws at 5 and 20 mg/kg, po qd followed by LPS addition on day 3 measured after 11 days relative to control; type: functional, organism-based
Mus musculus [32] = assay: Anti-autoimmune activity in lupus prone NZB/WF1 mouse model assessed as reduction in immune complex deposits at 30 mg/kg, po administered qd for 16 weeks; type: functional, organism-based
How it was run: as §2

Mus musculus [33] = assay: Anti-autoimmune activity in lupus prone NZB/WF1 mouse model assessed as protection against tubulo-interstitial nephritis at 30 mg/kg, po administered qd for 16 weeks; type: functional, organism-based
How it was run: as §2

Mus musculus [34] = assay: Antiathritis activity in anticollagen antibody-induced arthritis BALB/c mouse model assessed as reduction in LPS-induced inflammation in right hind paws at 5 and 20 mg/kg, po qd followed by LPS addition on day 3 measured after 11 days relative to control; type: functional, organism-based
Mus musculus [35] = assay: Anti-autoimmune activity in lupus prone NZB/WF1 mouse model assessed as protection against inflammatory infiltration at 30 mg/kg, po administered qd for 16 weeks; type: functional, organism-based
How it was run: as §2

Homo sapiens [36] = species on record: Homo sapiens; assay: Inhibition of Ca2+ channel (unknown origin) at 10 uM by patch clamp assay
[37] = Drug level in rat treated with 3-Chloro-4-(R)-(3-(S)-(8-fluoro-1-methyl-2,4-dioxo-1,2-dihydroquinazolin-3(4H)-yl)-2-methylphenyl)-7-(2-hydroxypropan-2-yl)-9H-carbazole-1-carboxamide assessed as compound formation; type: ADME; settings: in vivo
[38] = Drug level in mouse treated with 3-Chloro-4-(R)-(3-(S)-(8-fluoro-1-methyl-2,4-dioxo-1,2-dihydroquinazolin-3(4H)-yl)-2-methylphenyl)-7-(2-hydroxypropan-2-yl)-9H-carbazole-1-carboxamide assessed as compound formation; type: ADME; settings: in vivo
[39] = Drug level in dog treated with 3-Chloro-4-(R)-(3-(S)-(8-fluoro-1-methyl-2,4-dioxo-1,2-dihydroquinazolin-3(4H)-yl)-2-methylphenyl)-7-(2-hydroxypropan-2-yl)-9H-carbazole-1-carboxamide assessed as compound formation; type: ADME, Canis lupus familiaris; settings: in vivo

T1 sequence (Q06187 whole entry): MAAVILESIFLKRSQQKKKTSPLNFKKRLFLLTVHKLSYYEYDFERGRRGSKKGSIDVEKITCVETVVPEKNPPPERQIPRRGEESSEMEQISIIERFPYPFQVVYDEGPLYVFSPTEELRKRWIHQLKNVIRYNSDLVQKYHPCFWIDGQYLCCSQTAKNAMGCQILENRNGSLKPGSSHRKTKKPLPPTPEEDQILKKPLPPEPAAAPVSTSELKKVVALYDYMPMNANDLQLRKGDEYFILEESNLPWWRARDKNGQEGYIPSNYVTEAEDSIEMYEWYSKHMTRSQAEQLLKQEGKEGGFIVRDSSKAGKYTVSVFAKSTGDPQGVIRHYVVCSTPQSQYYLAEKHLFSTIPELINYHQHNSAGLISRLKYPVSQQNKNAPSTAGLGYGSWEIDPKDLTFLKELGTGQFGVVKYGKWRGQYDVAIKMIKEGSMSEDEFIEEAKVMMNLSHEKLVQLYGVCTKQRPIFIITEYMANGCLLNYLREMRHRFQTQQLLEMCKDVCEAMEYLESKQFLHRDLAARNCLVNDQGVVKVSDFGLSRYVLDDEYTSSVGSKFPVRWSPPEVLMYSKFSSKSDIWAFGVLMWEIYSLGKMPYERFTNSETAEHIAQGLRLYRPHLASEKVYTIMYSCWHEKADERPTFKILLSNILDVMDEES

Row | SMILES | IC50 [1] | IC50 [2] | Ratio IC50 (Homo sapiens [3]) | IC50 [4] | Cmax [5] | AUC [6] | other results
1 | Cc1c(-c2ccc(C(N)=O)c3[nH]c4c(c23)CC[C@@H](C(C)(C)O)C4)cccc1-n1c(=O)c2cccc(F)c2n(C)c1=O | 190 nM | 11 nM | 180 | – | – | – | –
2 | Cc1c(-c2c(C#N)cc(C(N)=O)c3[nH]c4cc(C(C)(C)O)ccc4c23)cccc1-n1c(=O)c2cccc(F)c2n(C)c1=O | 6 nM | – | 7100 | 120 nM | 0.12 µM | 0.31 µM·h | –
3 | Cc1c(-c2ccc(C(N)=O)c3[nH]c4c(c23)CC[C@H](C(C)(C)O)C4)cccc1-n1c(=O)c2cccc(F)c2n(C)c1=O | 63 nM | 2.7 nM | 740 | 380 nM | 3.6 µM | 16 µM·h | –
4 | Cc1c(-c2c(F)cc(C(N)=O)c3[nH]c4cc(C(C)(C)O)ccc4c23)cccc1-n1c(=O)c2cccc(F)c2n(C)c1=O | – | – | – | – | 5.5 µM | 28 µM·h | Drug metabolism [7]: Metabolite_Detected
5 | Cc1c(-c2ccc(C(N)=O)c3[nH]c4cc(C(C)(C)O)ccc4c23)cccc1-n1cnc2ccccc2c1=O | – | – | – | – | – | 80 µM·h | –
6 | C[C@]12C=CC(=O)C=C1CC[C@@H]1[C@@H]2[C@@H](O)C[C@@]2(C)[C@H]1CC[C@]2(O)C(=O)CO | – | – | – | – | – | – | Activity (Mus musculus [8]): Active; Activity (Mus musculus [9]): Active; Activity (Mus musculus [10]): Active; Activity (Mus musculus [11]): Active
7 | Cc1c(-c2c(Cl)cc(C(N)=O)c3[nH]c4c(c23)CC[C@H](C(C)(C)O)C4)cccc1-n1c(=O)c2cccc(F)c2n(C)c1=O | – | – | – | – | 4.5 µM | 25 µM·h | CL [12]: 15%
8 | Cc1c(-c2c(F)cc(C(N)=O)c3[nH]c4c(c23)CC[C@@H](C(C)(C)O)C4)cccc1-n1c(=O)c2cccc(F)c2n(C)c1=O | 36 nM | – | 910 | 150 nM | – | – | –
9 | Cc1cc(C(N)=O)c2[nH]c3cc(C(C)(C)O)ccc3c2c1-c1cccc(-n2c(=O)c3cccc(F)c3n(C)c2=O)c1C | 17 nM | 0.65 nM | – | 240 nM | 6.3 µM | 48 µM·h | –
10 | Cc1c(-c2c(Cl)cc(C(N)=O)c3[nH]c4cc(C(C)(C)O)ccc4c23)cccc1-n1c(=O)c2cccc(F)c2n(C)c1=O | – | – | – | – | 4.7 µM | 41 µM·h | Stability [13]: Stable; Stability [14]: Stable
11 | Cc1c(-c2ccc(C(N)=O)c3[nH]c4cc(C(C)(C)O)ccc4c23)cccc1-n1c(=O)c2cccc(F)c2n(C)c1=O | – | – | – | – | – | – | Drug metabolism [15]: Metabolite_Notdetected; half-life [16]: 1.15 h; Drug uptake [17]: Active; Drug uptake [18]: Active; Drug metabolism [19]: Metabolite_Notdetected; Cmax [20]: 2.2 µM; fraction unbound [21]: < 0.01; Drug metabolism [22]: Metabolite_Notdetected; Drug uptake [23]: Active; AUC [24]: 25 µM·h; Stability [25]: Stable
12 | Cc1c(-c2c(F)cc(C(N)=O)c3[nH]c4c(c23)CC[C@H](C(C)(C)O)C4)cccc1-n1c(=O)c2cccc(F)c2n(C)c1=O (atropisomer R) | – | – | > 10000 | – | – | – | Activity (Mus musculus [26]): Active; Activity (Mus musculus [27]): Active; inhibition (Mus musculus [28]): Active; inhibition (Homo sapiens [29]): 10%; inhibition (Homo sapiens [30]): 13%; Activity (Mus musculus [31]): Active; Activity (Mus musculus [32]): Active; Activity (Mus musculus [33]): Active; Activity (Mus musculus [34]): Active; Activity (Mus musculus [35]): Active; inhibition (Homo sapiens [36]): 40%
13 | Cc1c(-c2ccc(C(N)=O)c3[nH]c4cc(C(C)(C)O)ccc4c23)cccc1-n1c(=O)c2ccccc2n(C)c1=O | – | 2.6 nM | – | 460 nM | – | – | Stability [25]: Stable
14 | Cc1c(-c2c(F)cc(C(N)=O)c3[nH]c4c(c23)CC[C@H](C(C)(C)O)C4)cccc1-n1c(=O)c2cccc(F)c2n(C)c1=O [BMS-986142] | 750 nM | 25 nM | – | – | – | – | –
15 | Cc1c(-c2c(Cl)cc(C(N)=O)c3[nH]c4cc(C(C)(C)O)ccc4c23)cccc1-n1c(=O)[nH]c2c(F)cccc2c1=O | – | 1.6 nM | – | – | – | – | Drug metabolism [37]: Metabolite_Detected; Drug metabolism [38]: Metabolite_Detected; Drug metabolism [39]: Metabolite_Detected
